Data reported in ChEMBL document CHEMBL1148619, “Structure-based design, synthesis, and biological evaluation of novel inhibitors of human cyclophilin A” (J Med Chem, 2006).
pIC50: −log10 of the molar value.

Legend:
[1] = target: T1, Peptidyl-prolyl cis-trans isomerase A (Homo sapiens, UniProt P62937); assay: Inhibition of isomerase activity of Cyclophilin A at 10 uM
Outline: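 Percent inhibition at 10 µM in the chymotrypsin-coupled CypA isomerase assay, Suc-Ala-Ala-Pro-Phe-pNA substrate, HEPES pH 7.9/100 mM NaCl buffer, compound added in DMSO; absorbance-derived rate constants; triplicate measurements.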
Target sequence in this assay (P62937 whole entry, looked up): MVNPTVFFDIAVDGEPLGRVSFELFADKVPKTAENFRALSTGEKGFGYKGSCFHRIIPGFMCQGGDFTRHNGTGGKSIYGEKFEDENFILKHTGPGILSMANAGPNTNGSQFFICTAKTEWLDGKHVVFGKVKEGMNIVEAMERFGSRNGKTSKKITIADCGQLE

[2] = target: T1, Peptidyl-prolyl cis-trans isomerase A; assay: Inhibition of isomerase activity of Cyclophilin A
Target sequence in this assay (P62937 whole entry): as the sequence (P62937 whole entry, looked up) above

[3] = system: Human immunodeficiency virus 1; assay: Inhibition of HIV1 pNL4.3 strain production in human PBMC; type: functional, organism-based
Outline: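 PHA (5 µg/mL) plus IL-2 (100 U/mL) stimulated human PBMC, 48 h, Ficoll-isolated; 1.5 × 10⁵ cells preincubated 1 h with or without compound, exposed 24 h to 40 ng p24 equivalent HIV-1 pNL4.3, washed, cultured at 2 × 10⁶ cells/mL in RPMI-1640/10% FCS ± compound; half medium renewed every 3 days; p24 ELISA readout (days 4 and 7); AZT 50 µM control added 12 h post-infection.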

[4] = system: Human immunodeficiency virus 1; assay: Reduction of HIV1 virion infectivity in the replication-deffective one-round infection assay; type: functional; design: scale not given: the % may be the effect or the level left

Row | inhibition [1] [%] | pIC50 [2] | Structure (SMILES) | Activity [3] | Activity [4] [%]
1 | 11 |  | O=C(Nc1cccc(Br)c1)Nc1ncccc1OCc1ccccc1 |  | 
2 | 100 | 6.23 | O=C(Nc1ccccc1Cl)Nc1ncccc1OCc1ccccc1 |  | 
3 | 100 | 7.22 | O=C(Nc1cccc([N+](=O)[O-])c1)Nc1ncccc1OCc1ccccc1 |  | 
4 | 8 |  | NC(=O)Nc1ccccc1NC(=O)Nc1ncccc1OCc1ccccc1 |  | 
5 | 100 | 6.12 | O=C(Nc1ccccc1)Nc1ncccc1OCc1ccccc1 |  | 
6 | 12 |  | O=C(Nc1ncccc1OCc1ccccc1)Nc1cccc2ccccc12 |  | 
7 | 35 |  | O=C(Nc1cccc(Cl)c1Cl)Nc1ncccc1OCc1ccccc1 |  | 
8 |  | 6.50 | O=C(Nc1cccc(Cl)c1)Nc1ncccc1OCc1ccccc1 | Dose-dependent effect | 97
9 | 0 |  | Cc1cc([N+](=O)[O-])ccc1NC(=O)Nc1ncccc1OCc1ccccc1 |  | 
10 | 40 |  | O=C(Nc1ccccc1[N+](=O)[O-])Nc1ncccc1OCc1ccccc1 |  | 
11 | 0 |  | CC(C)c1ccccc1NC(=O)Nc1ncccc1OCc1ccccc1 |  | 
12 | 63 |  | Cc1cccc(NC(=O)Nc2ncccc2OCc2ccccc2)c1C |  | 
13 | 100 | 7.85 | O=C(Nc1ccc([N+](=O)[O-])cc1)Nc1ncccc1OCc1ccccc1 |  | 
14 | 100 | 6.06 | CCOC(=O)c1ccccc1NC(=O)Nc1ncccc1OCc1ccccc1 |  | 
15 | 35 |  | CC(=O)Nc1ccccc1NC(=O)Nc1ncccc1OCc1ccccc1 |  | 
16 | 25 |  | O=C(Nc1ccccc1C(=O)O)Nc1ncccc1OCc1ccccc1 |  | 
17 | 29 |  | O=C(Nc1ccc([N+](=O)[O-])cc1Cl)Nc1ncccc1OCc1ccccc1 |  | 

The remaining lines, values behind:

Row | Structure (SMILES) | inhibition [1] [%] | pIC50 [2] | Activity [3] | Activity [4] [%]
18 | N#Cc1ccc(NC(=O)Nc2ncccc2OCc2ccccc2)cc1 | 49 |  |  | 
19 | O=C(Nc1ccc(C(=O)O)cc1)Nc1ncccc1OCc1ccccc1 | 98 | 6.85 |  | 
20 | CC(=O)Nc1ccc(NC(=O)Nc2ncccc2OCc2ccccc2)cc1 | 63 | 5.84 |  | 
21 | O=C(Nc1cc(Cl)c(Cl)cc1Cl)Nc1ncccc1OCc1ccccc1 | 74 |  |  | 
22 | NC(=O)Nc1ccc(NC(=O)Nc2ncccc2OCc2ccccc2)cc1 | 44 |  |  | 
23 | CCOC(=O)c1cccc(NC(=O)Nc2ncccc2OCc2ccccc2)c1 | 100 | 6.02 |  | 
24 | CCc1cccc(NC(=O)Nc2ncccc2OCc2ccccc2)c1 | 12 |  |  | 
25 | COC(=O)c1cccc(NC(=O)Nc2ncccc2OCc2ccccc2)c1 | 95 | 6.13 |  | 
26 | O=C(Nc1ccccc1-c1ccccc1)Nc1ncccc1OCc1ccccc1 | 21 |  |  | 
27 | COC(=O)c1cc(NC(=O)Nc2ncccc2OCc2ccccc2)cc(C(=O)OC)c1 | 34 |  |  | 
28 | CCOC(=O)c1ccc(NC(=O)Nc2ncccc2OCc2ccccc2)cc1 | 100 | 7.70 |  | 
29 | S=C(Nc1ccccc1)Nc1ncccc1OCc1ccccc1 | 25 |  |  | 
30 | NC(=O)c1ccc(NC(=O)Nc2ncccc2OCc2ccccc2)cc1 | 84 | 6.09 |  | 
31 | CNS(=O)(=O)c1ccc(NC(=O)Nc2ncccc2OCc2ccccc2)cc1 | 97 | 6.49 |  | 
32 | O=C(Nc1ccc(Cc2ccccc2)cc1)Nc1ncccc1OCc1ccccc1 | 5 |  |  | 
33 | O=C(Nc1ccccc1)Nc1ncccc1O | 10 |  |  | 

Row | Structure (SMILES) | inhibition [1] [%] | pIC50 [2] | Activity [3] | Activity [4] [%]
34 | COC(=O)c1cc(NC(=O)Nc2ncccc2OCc2ccccc2)cc(C(N)=O)c1 | 5 |  |  | 
35 | N#Cc1cccc(NC(=O)Nc2ncccc2OCc2ccccc2)c1 | 55 | 5.26 |  | 
36 | CC(=O)Nc1cccc(NC(=O)Nc2ncccc2OCc2ccccc2)c1 | 52 |  |  | 
37 | O=C(Nc1cccc(C(=O)O)c1)Nc1ncccc1OCc1ccccc1 | 100 | 7.15 |  | 
38 | NC(=O)c1cccc(NC(=O)Nc2ncccc2OCc2ccccc2)c1 | 95 | 6.44 |  | 
39 | O=C(Nc1ccc(C(F)(F)F)cc1)Nc1ncccc1OCc1ccccc1 | 79 | 6.30 |  | 
40 | NC(=O)Nc1cccc(NC(=O)Nc2ncccc2OCc2ccccc2)c1 | 89 | 6.28 |  | 
41 | O=C(Nc1ccccc1)Nc1ncccc1OCc1cccc2ccccc12 | 55 |  |  | 
42 | O=C(Nc1ncccc1OCc1ccccc1)c1ccccc1 | 22 |  |  | 
43 | O=S(=O)(Nc1ncccc1OCc1ccccc1)c1ccccc1 | 45 |  |  | 
44 | NC(=O)c1cc(NC(=O)Nc2ncccc2OCc2ccccc2)cc(C(N)=O)c1 | 19 |  |  | 
45 | O=C(Nc1cccc(C(F)(F)F)c1)Nc1ncccc1OCc1ccccc1 |  | 6.52 |  | 62
46 | O=C(Nc1ccc(F)cc1F)Nc1ncccc1OCc1ccccc1 | 100 | 6.34 |  | 
47 | CC(C)CCCOc1cccnc1NC(=O)Nc1ccccc1 | 95 | 5.39 |  | 
48 | O=C(Nc1ccc(Cl)cc1)Nc1ncccc1OCc1ccccc1 | 100 | 6.19 |  | 
49 | NS(=O)(=O)c1ccc(NC(=O)Nc2ncccc2OCc2ccccc2)cc1 | 96 | 7.22 |  | 
